Series [1] deals with T1, Amyloid-beta precursor protein (Homo sapiens, UniProt P05067). The series is described as follows: Inhibition of HFIP-pretreated amyloid beta (1 to 42 ) (unknown origin) self aggregation at 50 uM after 24 hrs by LC-MS/MS analysis relative to control. In outline:
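Aβ42 at 50 μM incubated under the ThT assay conditions with or without compound at 50 μM (1:1). Residual monomeric Aβ42 was quantified by MS, and % inhibition was taken against compound-free samples.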

Series [2] in a line: Reversible electrochemical behavior of compound assessed as cathodic peak for reconversion of ortho-benzoquinone in 0.2 M phosphate buffer using Ag/AgCl reference electrode by cyclic voltammetry. Type of series: physicochemical.
In series [3] the test system is SH-SY5Y. The series is described as follows: Cytotoxicity against human SH-SY5Y cells assessed as reduction in cell viability at 5 to 10 uM measured after 24 hrs by MTT assay. Type of series: toxicity, cell-based. The conditions noted are these: dose 5-10 µM. The essentials: (§1)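 Human neuroblastoma SH-SY5Y cells were treated with compound at 5 and 10 μM for 24 h. Viability was read by MTT assay.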
For orientation: Tetrazolium assays rely on reduction of a dye to a coloured formazan, in cell work by metabolically active cells.

Series [4] is described as follows: Electrochemical behavior of compound assessed as half wave redox potential in 0.2 M phosphate buffer using Ag/AgCl reference electrode by cyclic voltammetry. Type of series: physicochemical.
A short description of series [5]: Electrochemical behavior of compound assessed as anodic peak for oxidation of catechol group in 0.2 M phosphate buffer using Ag/AgCl reference electrode by cyclic voltammetry. Type of series: physicochemical.
Series [6] deals with T1, Amyloid-beta precursor protein. Briefly: Inhibition of HFIP-pretreated amyloid beta (1 to 42 ) (unknown origin) self aggregation at 50 uM after 24 hrs by thioflavin-T fluorescence method relative to control. In outline:
(§2)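 Self-aggregation of 50 μM Aβ42 was measured by ThT fluorescence. Single-point % inhibition used compound at 50 μM (1:1 with Aβ42). IC50 was determined where inhibition exceeded 50%. Values are the mean of two independent experiments, each run in duplicate, ± SEM.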

Series [7] has the same target. The series is described as follows: Inhibition of HFIP-pretreated amyloid beta (1 to 42) (unknown origin) self aggregation after 24 hrs by thioflavin-T fluorescence method. The essentials:
as §2

In series [8] the test system is SH-SY5Y. Briefly: Cytotoxicity against human SH-SY5Y cells assessed as reduction in cell viability at 10 uM measured after 24 hrs by MTT assay relative to control. Type of series: toxicity, cell-based. In outline:
as §1

Series [9] addresses T1, Amyloid-beta precursor protein. The series is described as follows: Binding affinity to HFIP-pretreated amyloid beta (1 to 42) (unknown origin) assessed as lys16-adduct formation by measuring increase in molecular mass at 50 uM measured up to 6 hrs by LC-MS/MS analysis. In outline: (§3)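 Aβ42 at 50 μM co-incubated with test compound at 50 μM (1:1) under the ThT assay conditions. Deconvoluted mass spectra were taken at 0, 6 and 24 h. Adducts were scored as new higher-mass species, i.e. mass increments over Aβ42.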

For series [10] the target is unchanged. The series is described as follows: Inhibition of HFIP-pretreated amyloid beta (1 to 42 ) (unknown origin) self aggregation assessed as increase in protein oxidation at 50 uM after 24 hrs by LC-MS/MS analysis. The essentials: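 Aβ42 incubated with or without compound at an equimolar level under the ThT assay conditions. Oxidized Aβ42 was followed by MS as the ratio of the oxidized-Aβ42 signal to the reserpine internal-standard signal, plotted against incubation time.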

Series [11] has the same target. Briefly: Binding affinity to HFIP-pretreated amyloid beta (1 to 42) (unknown origin) assessed as lys16-adduct formation by measuring increase in molecular mass at 50 uM measured at 24 hrs by LC-MS/MS analysis. In outline: as §3

Calls of active or inactive are those of the source. The rule behind the calls is not given here. Some results are limits rather than exact numbers.

T1 sequence (P05067 whole entry): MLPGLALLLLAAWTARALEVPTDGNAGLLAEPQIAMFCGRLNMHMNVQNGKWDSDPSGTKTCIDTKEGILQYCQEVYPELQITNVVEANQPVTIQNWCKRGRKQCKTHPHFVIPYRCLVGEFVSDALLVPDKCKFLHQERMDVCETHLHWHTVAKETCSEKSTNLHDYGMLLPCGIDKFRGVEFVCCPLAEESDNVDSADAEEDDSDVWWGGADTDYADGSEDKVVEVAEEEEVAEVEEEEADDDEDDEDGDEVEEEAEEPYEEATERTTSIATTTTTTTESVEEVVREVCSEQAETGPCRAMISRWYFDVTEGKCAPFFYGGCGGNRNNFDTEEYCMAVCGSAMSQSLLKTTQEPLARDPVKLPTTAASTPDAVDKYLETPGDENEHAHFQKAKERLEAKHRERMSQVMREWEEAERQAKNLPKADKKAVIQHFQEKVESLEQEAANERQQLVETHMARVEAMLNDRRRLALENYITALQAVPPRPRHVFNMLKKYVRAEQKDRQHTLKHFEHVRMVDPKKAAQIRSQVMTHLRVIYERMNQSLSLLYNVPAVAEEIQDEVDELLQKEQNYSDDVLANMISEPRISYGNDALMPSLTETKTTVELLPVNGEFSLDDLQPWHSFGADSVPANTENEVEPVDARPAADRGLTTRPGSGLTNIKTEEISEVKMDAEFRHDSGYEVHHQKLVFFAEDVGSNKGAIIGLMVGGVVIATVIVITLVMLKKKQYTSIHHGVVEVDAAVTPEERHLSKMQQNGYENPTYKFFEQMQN

`CCCSC(=O)/C=C/c1cc(O)cc(O)c1`: the inhibition in series [1] and in series [6] was < 10% each time. The Activity entry was “Active” in series [2], “Non-Toxic” in [3] and 0.66 V in series [4]. Further, in series [5], the Ep was found to be 0.76 V.
For the molecule `CCCSC(=O)/C=C/c1ccc(O)c(O)c1`, the Activity result is given as “Active” in [2], “Non-Toxic” in [3] and 0.1 V in [4]. Further, in series [5], the Ep worked out at 0.19 V. For the same molecule, the inhibition – broadly, the change of the read-out against control, counted positive when it falls – in series [6] is > 90%. Also, the IC50 – broadly, the concentration that inhibits the measured activity by half – in series [7] was 3.99 µM.
With `CCCSC(=O)/C=C/c1cc(O)ccc1O`, the inhibition is 43.6% in series [1] and > 90% in series [6]. For the same molecule, the Activity result was “Active” in [2]; 0.1 V in series [4]; > 50% in series [8]; 232 Da in series [9]; 268 Da in [11]. The Ep in [5] is recorded as 0.32 V. For the same molecule, the inhibition result in [10] is “Active”.

The record behind these values is ChEMBL document CHEMBL5126673, “Inhibition of β-Amyloid Aggregation in Alzheimer's Disease: The Key Role of (Pro)electrophilic Warheads” (ACS Med Chem Lett, 2022).
